Experiments:
[1] = target: T1, Adrenergic receptor alpha-1 (Rattus norvegicus, UniProt P15823+P23944+P43140); assay: Binding affinity to alpha-1 adrenergic receptor determined by measurement of [3H]prazosin displacement from rat cortical membrane
T1 sequence (P15823 whole entry): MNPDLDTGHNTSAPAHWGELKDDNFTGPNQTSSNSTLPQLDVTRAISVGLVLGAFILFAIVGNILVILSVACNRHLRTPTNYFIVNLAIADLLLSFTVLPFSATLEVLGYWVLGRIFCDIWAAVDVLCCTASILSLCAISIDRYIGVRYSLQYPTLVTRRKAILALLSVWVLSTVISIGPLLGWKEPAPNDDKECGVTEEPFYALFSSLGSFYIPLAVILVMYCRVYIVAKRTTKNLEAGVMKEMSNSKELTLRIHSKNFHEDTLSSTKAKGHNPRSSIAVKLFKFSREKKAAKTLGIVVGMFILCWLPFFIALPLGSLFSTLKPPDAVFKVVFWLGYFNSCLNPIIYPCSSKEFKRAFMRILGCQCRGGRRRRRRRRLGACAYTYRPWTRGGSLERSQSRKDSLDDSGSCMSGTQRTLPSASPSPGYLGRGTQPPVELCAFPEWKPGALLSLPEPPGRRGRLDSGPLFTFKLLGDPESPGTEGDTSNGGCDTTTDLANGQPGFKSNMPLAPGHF
T1 sequence (P23944 whole entry): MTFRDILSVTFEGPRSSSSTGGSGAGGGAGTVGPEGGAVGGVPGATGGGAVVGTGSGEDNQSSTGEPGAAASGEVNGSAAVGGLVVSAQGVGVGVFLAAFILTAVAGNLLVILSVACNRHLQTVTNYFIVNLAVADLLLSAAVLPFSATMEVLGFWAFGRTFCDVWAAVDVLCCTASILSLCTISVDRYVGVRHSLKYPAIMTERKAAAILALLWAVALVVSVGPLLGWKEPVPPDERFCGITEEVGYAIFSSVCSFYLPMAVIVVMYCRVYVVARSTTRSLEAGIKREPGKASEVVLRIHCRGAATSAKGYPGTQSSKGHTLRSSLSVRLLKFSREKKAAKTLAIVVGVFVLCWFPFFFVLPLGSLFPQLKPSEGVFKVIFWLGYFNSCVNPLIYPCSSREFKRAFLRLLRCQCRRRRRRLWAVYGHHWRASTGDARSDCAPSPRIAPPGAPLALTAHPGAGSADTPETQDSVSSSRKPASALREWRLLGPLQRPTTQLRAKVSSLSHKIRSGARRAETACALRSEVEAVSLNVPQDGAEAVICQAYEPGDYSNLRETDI
T1 sequence (P43140 whole entry): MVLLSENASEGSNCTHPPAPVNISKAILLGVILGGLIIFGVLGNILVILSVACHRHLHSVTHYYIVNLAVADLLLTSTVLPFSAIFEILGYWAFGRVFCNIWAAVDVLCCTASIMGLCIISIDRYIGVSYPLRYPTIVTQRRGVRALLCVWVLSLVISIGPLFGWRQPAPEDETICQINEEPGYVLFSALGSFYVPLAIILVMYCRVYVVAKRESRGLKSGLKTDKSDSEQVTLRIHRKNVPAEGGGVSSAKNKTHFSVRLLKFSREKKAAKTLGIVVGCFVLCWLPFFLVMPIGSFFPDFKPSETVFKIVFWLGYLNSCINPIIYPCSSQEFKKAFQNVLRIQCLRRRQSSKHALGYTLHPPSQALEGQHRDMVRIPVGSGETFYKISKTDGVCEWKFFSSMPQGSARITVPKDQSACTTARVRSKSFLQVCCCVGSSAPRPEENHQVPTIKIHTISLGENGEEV
Procedure, shortened: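 Male Sprague-Dawley rat (150-200 g) cerebral cortex membranes, washed in 50 mM Tris-HCl/0.5 mM EDTA pH 7.4. 250 µg membrane protein incubated with 0.5 nM [3H]prazosin for 30 min at 25 °C in a 0.5 mL volume. Nonspecific binding defined by 10 µM phentolamine. IC50 estimated graphically; Ki calculated by Cheng-Prusoff.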

[2] = target: T2, Adrenergic receptor alpha-2 (Rattus norvegicus, UniProt P22086+P19328+P22909); assay: Binding affinity to alpha-2 adrenergic receptor determined by measurement of [3H]yohimbine displacement from rat cortical membrane
T2 sequence (P22086 whole entry): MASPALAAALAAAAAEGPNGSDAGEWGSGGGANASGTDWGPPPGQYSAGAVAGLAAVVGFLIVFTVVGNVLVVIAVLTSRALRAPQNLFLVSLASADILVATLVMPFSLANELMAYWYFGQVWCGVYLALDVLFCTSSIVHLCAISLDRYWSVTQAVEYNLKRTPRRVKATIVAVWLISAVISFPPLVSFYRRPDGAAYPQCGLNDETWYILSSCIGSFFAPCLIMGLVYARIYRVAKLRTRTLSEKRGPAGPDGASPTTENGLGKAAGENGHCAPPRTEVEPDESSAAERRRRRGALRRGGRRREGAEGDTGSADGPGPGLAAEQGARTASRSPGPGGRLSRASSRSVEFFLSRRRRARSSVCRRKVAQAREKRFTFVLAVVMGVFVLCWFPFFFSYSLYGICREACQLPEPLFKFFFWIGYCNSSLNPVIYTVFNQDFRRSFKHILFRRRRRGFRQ
T2 sequence (P19328 whole entry): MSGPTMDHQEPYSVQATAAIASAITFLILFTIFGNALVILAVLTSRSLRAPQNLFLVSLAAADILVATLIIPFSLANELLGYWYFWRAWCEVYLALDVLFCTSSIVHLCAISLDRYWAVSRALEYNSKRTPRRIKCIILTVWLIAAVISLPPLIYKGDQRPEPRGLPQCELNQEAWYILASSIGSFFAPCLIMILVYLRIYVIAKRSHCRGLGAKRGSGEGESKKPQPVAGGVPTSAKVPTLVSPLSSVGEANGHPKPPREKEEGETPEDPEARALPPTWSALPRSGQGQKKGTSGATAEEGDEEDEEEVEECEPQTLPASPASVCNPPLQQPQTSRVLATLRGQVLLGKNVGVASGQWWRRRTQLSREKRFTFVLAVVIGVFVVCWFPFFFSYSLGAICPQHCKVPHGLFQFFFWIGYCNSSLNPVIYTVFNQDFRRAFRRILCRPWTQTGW
T2 sequence (P22909 whole entry): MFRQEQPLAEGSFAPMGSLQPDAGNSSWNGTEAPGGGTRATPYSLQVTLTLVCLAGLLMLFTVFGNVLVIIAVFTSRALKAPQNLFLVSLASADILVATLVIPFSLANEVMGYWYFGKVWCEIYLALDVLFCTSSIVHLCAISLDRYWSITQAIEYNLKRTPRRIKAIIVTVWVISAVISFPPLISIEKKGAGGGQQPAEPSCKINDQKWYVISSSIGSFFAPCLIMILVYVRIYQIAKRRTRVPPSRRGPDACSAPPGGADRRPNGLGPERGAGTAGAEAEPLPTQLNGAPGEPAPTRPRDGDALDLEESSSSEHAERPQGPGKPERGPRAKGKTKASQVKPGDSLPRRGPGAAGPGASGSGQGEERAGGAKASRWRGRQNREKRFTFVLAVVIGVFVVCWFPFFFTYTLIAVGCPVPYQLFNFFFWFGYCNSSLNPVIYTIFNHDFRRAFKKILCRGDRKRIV

SMILES | Log Ki [1] | Log Ki [2]
CS(=O)(=O)N1CCC[C@@H]2CN3CCc4cc5c(cc4[C@@H]3C[C@H]21)OCO5 | -5.32 | -9.19
COc1cc2c(cc1OC)[C@@H]1C[C@H]3[C@H](CCCN3S(C)(=O)=O)CN1C(C)C2 (stereo partly drawn) | -4.93 | -7.08
CS(=O)(=O)N1CCC[C@@H]2CN3CCc4cc(O)ccc4[C@@H]3C[C@@H]21 | -5.27 | -8.2
CN1C[C@@H]2CCCN(S(C)(=O)=O)[C@@H]2C[C@H]1c1ccc2c(c1)OCO2 | -5.55 | -6.13
CCCCS(=O)(=O)N1CCC[C@H]2CN3CCc4ccccc4[C@@H]3C[C@H]21 | -5.76 | -5.82
CN1C[C@H]2CCCN(S(C)(=O)=O)[C@H]2C[C@H]1c1ccc2c(c1)OCO2 | -4.82 | -5.38
COc1ccc2c(c1)CCN1C[C@H]3CCCN(S(=O)(=O)c4cccs4)[C@@H]3C[C@@H]21 | -5.01 | -8.83
C=CS(=O)(=O)N1CCC[C@@H]2CN3CCc4cc(OC)ccc4[C@@H]3C[C@@H]21 | -5.33 | -8.82
COc1ccc2c(c1)CCN1C[C@H]3CCCN(S(=O)(=O)CCl)[C@@H]3C[C@@H]21 | -5.13 | -8.95
CS(=O)(=O)N1CC[C@H]2C[C@H]3c4ccccc4CCN3C[C@H]2C1 | -5.2 | -6.4
CC(C)CS(=O)(=O)N(C)[C@@H]1CCN2CCc3ccccc3[C@@H]2C1 | -5.7 | -8.04
COc1ccc2c(c1Br)CCN1C[C@H]3CCCN(S(C)(=O)=O)[C@@H]3C[C@@H]21 | -5.35 | -8.3
O=S(=O)(c1ccc(Cl)cc1)N1CCC[C@@H]2CN3CCc4ccccc4[C@@H]3C[C@@H]21 | -5.19 | -8.3
COc1ccc2c(c1)CCN1C[C@H]3CCCN(S(=O)(=O)N(C)C)[C@H]3C[C@@H]21 | -5.25 | -8.66
CS(=O)(=O)N1CCC[C@H]2CN3CCc4ccccc4[C@@H]3C[C@H]21 | -5.58 | -5.96
COc1ccc(OC)c2c1CCN1C[C@H]3CCCN(S(C)(=O)=O)[C@H]3C[C@@H]21 | -5.63 | -7.37
CS(=O)(=O)N1CCC[C@@H]2CN3CCc4c([nH]c5ccccc45)[C@@H]3C[C@@H]21 | -4.8 | -7.78
CS(=O)(=O)N1CCC[C@@H]2CN3CCc4ccc(F)cc4[C@@H]3C[C@@H]21 | -5.21 | -8.04
CS(=O)(=O)N1CCC[C@H]2CN3CCc4cc5c(cc4[C@@H]3C[C@H]21)OCO5 | -5.95 | -7.24
CS(=O)(=O)N1CC[C@@H]2CN3CCc4ccccc4[C@@H]3C[C@@H]2C1 | -5.8 | -7.54
CS(=O)(=O)N1CCC[C@H]2CN3CCc4ccccc4[C@@H]3C[C@@H]21 | -5.65 | -7.25

Continued, values first:

Log Ki [1] | Log Ki [2] | SMILES
-6.03 | -8.74 | CN(C)S(=O)(=O)N1CCC[C@@H]2CN3CCc4ccccc4[C@@H]3C[C@@H]21
-4.89 | -9.15 | Cc1ccc2c(c1)CCN1C[C@H]3CCCN(S(C)(=O)=O)[C@H]3C[C@@H]21
-5.38 | -8.69 | O=S(=O)(c1ccc(F)cc1)N1CCC[C@@H]2CN3CCc4ccccc4[C@@H]3C[C@@H]21
-4.92 | -8.43 | COc1ccc2c(c1)CCN1C[C@H]3CCCN(S(N)(=O)=O)[C@H]3C[C@@H]21
-5.06 | -6.4 | CS(=O)(=O)N1CCC[C@H]2[C@H]3c4cc5c(cc4CCN3CC[C@@H]21)OCO5
-5.65 | -7.56 | CS(=O)(=O)N1CCC[C@H]2CN3CCc4cc5c(cc4[C@@H]3C[C@@H]21)OCO5
-4.42 | -7.94 | COc1ccc2c(c1OC)CCN1C[C@H]3CCCN(S(C)(=O)=O)[C@H]3C[C@@H]21
-4.85 | -6.88 | COc1ccc2c(c1)CCN1C[C@@H]3CCCN(S(C)(=O)=O)[C@@H]3C[C@@H]21
-4.46 | -8.1 | COc1cc2c(cc1OC)[C@@H]1C[C@H]3[C@H](CCCN3S(=O)(=O)CC(C)C)CN1CC2
-5.25 | -8.3 | COc1cc2c(cc1Br)[C@@H]1C[C@@H]3[C@H](CCCN3S(C)(=O)=O)CN1CC2
-5.13 | -8.82 | COc1ccc2c(c1)CCN1C[C@H]3CCCN(S(=O)(=O)Cc4ccccc4)[C@@H]3C[C@@H]21
-5.15 | -6.26 | CS(=O)(=O)N1CCC[C@H]2CN3CCc4c([nH]c5ccccc45)[C@@H]3C[C@H]21
-5.51 | -6.12 | CS(=O)(=O)N1CCC[C@@H]2CN(CCc3ccccc3)CC[C@@H]21

— ChEMBL document CHEMBL1125249, “Structure-affinity relationships of 12-sulfonyl derivatives of 5,8,8a,9,10,11,12,12a,13,13a-decahydro-6H-isoquino[2,1-g][1 ,6] naphthyridines at alpha-adrenoceptors” (J Med Chem, 1991)
